Laboratory results from article PMC3961564 (The Journal of investigative dermatology, 2013).

Key:
[1] = molecular target: Recombinant PDGF-BB (platelet-derived growth factor-BB) (UniProt P01127); test: SPR
[2] = test system: FN-null fibroblasts; test: FN-null cell survival on CBD/14 with peptide in solution; format: cell-based, mouse; details: serum-free DMEM, 1nM PDGF-BB, 3d, viable cells counted
In short: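 Mouse FN-null fibroblasts were maintained in DMEM with 10% FBS. 96-well plates were precoated with 0.125μM GST-tagged CBD/14, blocked with 2% BSA for 2h and washed. Cells were seeded at 4,000/well for 4h at 37°C in serum-free DMEM, and BSA medium with soluble test compound ±1nM PDGF-BB was added. After 3d at 37°C, viable spread cells were counted in five 10x fields in three replicate wells (mean ± SD, n=15).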

[3] = molecular target: anastellin (FN630-704) with a Cys-tag at the C-terminus (human); test: radioligand binding
[4] = molecular target: P4 (FN2043-2076) (human); test: radioligand binding
[5] = molecular target: FN668-704, second half of anastellin, with cysteine at the C-terminus (human); test: radioligand binding
[6] = molecular target: P3 (FN1853-1877) (human); test: radioligand binding
[7] = test system: cell growth; details: RWRPK by itself; ref Hocking et al., 2008; cited from earlier work
[8] = molecular target: 125I-PDGF-BB (125I-radiolabeled platelet-derived growth factor-BB) (UniProt P01127 82-190, 125I label (site not stated)); test: radioligand binding
Chain of 125I-PDGF-BB (125I-radiolabeled platelet-derived growth factor-BB) (UniProt P01127 82-190, 125I label (site not stated)) (P01127 82-190): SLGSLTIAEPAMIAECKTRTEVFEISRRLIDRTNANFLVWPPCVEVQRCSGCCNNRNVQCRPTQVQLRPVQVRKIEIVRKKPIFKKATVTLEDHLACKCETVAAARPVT

Chain of 125I-PDGF-BB (125I-radiolabeled platelet-derived growth factor-BB) (from UniProt P01127 82-190) (ligand) (P01127 82-190): as above
Chain of Recombinant PDGF-BB (platelet-derived growth factor-BB) (P01127 82-190): as above

For “anastellin (FN630-704) with a Cys-tag at the C-terminus (domain or fragment)”, which Kd [1] is on record?
The Kd was 22.9 nM.

For QWNAPQPSHISKYILRWRPK [Peptide P11], which “FN-null cell survival on CBD/14, peptide in solution” value (from here on “FN-null cell survival”) [2] is on record?
The value was “promoted PDGF-BB survival signals”.

For “125I-PDGF-BB (125I-radiolabeled platelet-derived growth factor-BB) (from UniProt P01127 82-190) (ligand)”, which Kd [3] is on record?
The Kd was 90 nM.

And the Kd [4]?
The Kd was 56 nM.

And the Kd [5]?
The Kd was 80 nM.

What about the Kd [6] of the same molecule?
Its Kd is 87 nM.

Which “FN-null cell survival” value [2] does the source give for QPSHISKYILRWRPK [Peptide P5] here?
The value was “promoted PDGF-BB survival signals”.

With RWRPK as the molecule, how does the “FN-null cell survival” value [2] read?
Its value is “does not collaborate with PDGF-BB”.

What about the “Cell growth” value [7] of the same molecule?
Its value is “inhibits cell growth”.

With QLISHQQYGHQEVTRFDFTTTSTST [P2 (FN680-704)] as the molecule, how does the Kd [8] read?
Its Kd is 110 nM.

For QPSHISKYILRWRPKNSVGRWKEAT [P1 (FN634-658)], which Kd [8] is on record?
The Kd was 250 nM.
